From ChEMBL document CHEMBL4190249, “Antiproliferative and apoptotic activities of sequence-specific histone acetyltransferase inhibitors” (Eur J Med Chem, 2017)
Activity calls are given as the source filed them. The rule behind the calls is not given here.

What was measured:
A549 [1] = assay: Induction of apoptosis in human A549 cells at 2 uM after 48 hrs by Annexin V-FITC/ethidium homodimer-3/Hoechst 33342 staining based fluorescence microscopic method; assay type: functional, cell-based
Summary of the method: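 A549 cells seeded in chamber slides at 2×10^4 cells/well and exposed to 2 μM for 48 h; vehicle control 0.1% DMSO. Cells were washed in binding buffer and stained with FITC-annexin V (apoptotic), ethidium homodimer III (necrotic) and Hoechst 33342 (all nuclei), then imaged by confocal fluorescence microscopy.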

[2] = target: Cellular tumor antigen p53 (Homo sapiens) (UniProt P04637); assay: Activation of p53 in human A549 cells assessed as upregulation of CD70 gene expression at 2 uM after 48 hrs by microarray analysis relative to control; assay type: cell-based
Summary of the method: (§1)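 A549 cells plated at 2×10^5 cells/well, treated 48 h at 2 μM, with DMSO vehicle as control. Whole-genome transcriptional profiling followed the manufacturer's protocol. Total RNA integrity was checked by Bioanalyzer before arraying.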

A549 [3] = assay: Upregulation of NEFL gene expression in human A549 cells at 2 uM after 48 hrs by microarray analysis relative to control; assay type: functional; summary of the method: as §1
A549 [4] = assay: Downregulation of ASNS gene expression in human A549 cells at 2 uM after 48 hrs by microarray analysis relative to control; assay type: functional; summary of the method: as §1
[5] = target: Cellular tumor antigen p53 (Homo sapiens) (UniProt P04637); assay: Activation of p53 in human A549 cells assessed as upregulation of DDB2 gene expression at 2 uM after 48 hrs by microarray analysis relative to control; assay type: cell-based; summary of the method: as §1
A549 [6] = assay: Upregulation of UIMC1 gene expression in human A549 cells at 2 uM after 48 hrs by microarray analysis relative to control; assay type: functional; summary of the method: as §1
A549 [7] = assay: Upregulation of MIR4713 gene expression in human A549 cells at 2 uM after 48 hrs by microarray analysis relative to control; assay type: functional; summary of the method: as §1
[8] = target: Cellular tumor antigen p53 (Homo sapiens) (UniProt P04637); assay: Activation of p53 in human A549 cells assessed as upregulation of FDXR gene expression at 2 uM after 48 hrs by microarray analysis relative to control; assay type: cell-based; summary of the method: as §1
dsDNA [9] = assay: Binding affinity to 5'-ACTTATCCACTATAGA-3'/3'-TGAATAGGTGATATCT-5' dsDNA (unknown origin) assessed as change in melting temperature at 2.5 uM by spectrophotometric method; assay type: nucleic-acid assay
A549 [10] = assay: Downregulation of ALDH1L2 gene expression in human A549 cells at 2 uM after 48 hrs by microarray analysis relative to control; assay type: functional; summary of the method: as §1
A549 [11] = assay: Upregulation of WDR63 gene expression in human A549 cells at 2 uM after 48 hrs by microarray analysis relative to control; assay type: functional; summary of the method: as §1
A549 [12] = assay: Downregulation of SNORA9 gene expression in human A549 cells at 2 uM after 48 hrs by microarray analysis relative to control; assay type: functional; summary of the method: as §1
A549 [13] = assay: Antiproliferative activity against human A549 cells at 0.1 to 10 uM after 96 hrs by WST8 assay; assay type: functional, cell-based
Summary of the method: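 Cells seeded at 5×10^3 per well and grown 24 h at 37°C, 5% CO2. A549 medium was DMEM with 10% FBS and 2 mM L-glutamine. SW620 medium had 10% FBS and 1% penicillin/streptomycin. Medium was then replaced with conjugate at 0.1, 1, 5 or 10 μM for 96 h. WST-8 reagent was added and absorbance read at 450 nm. Results are mean ± SD.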

A549 [14] = assay: Upregulation of GAS6-AS1 gene expression in human A549 cells at 2 uM after 48 hrs by microarray analysis relative to control; assay type: functional; summary of the method: as §1
A549 [15] = assay: Upregulation of ABCA12 gene expression in human A549 cells at 2 uM after 48 hrs by microarray analysis relative to control; assay type: functional; summary of the method: as §1
[16] = target: Cellular tumor antigen p53 (Homo sapiens) (UniProt P04637); assay: Activation of p53 in human A549 cells assessed as upregulation of FAS gene expression at 2 uM after 48 hrs by microarray analysis relative to control; assay type: cell-based; summary of the method: as §1
dsDNA [17] = assay: Binding affinity to 5'-ACTTATTCCATATAGA-3'/3'-TGAATAAGGTATATCT-5' dsDNA (unknown origin) assessed as change in melting temperature at 2.5 uM by spectrophotometric method; assay type: nucleic-acid assay
[18] = target: Cellular tumor antigen p53 (Homo sapiens) (UniProt P04637); assay: Activation of p53 in human A549 cells assessed as downregulation of STC2 gene expression at 2 uM after 48 hrs by microarray analysis relative to control; assay type: cell-based; summary of the method: as §1
[19] = target: T1, Histone acetyltransferase p300 (Homo sapiens, UniProt Q09472); assay: Inhibition of p300 (unknown origin) using H3 peptide and acetyl-coA as substrate by fluorometric assay
Summary of the method: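 Fluorometric HAT kit assay with recombinant p300 core domain as enzyme and acetyl-CoA plus H3 histone peptide as substrates. Effectors were tested at 1 and 5 μM. HeLa nuclear extract served as positive control, and 0.5% DMSO was set as 100% activity.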

[20] = target: Cellular tumor antigen p53 (Homo sapiens) (UniProt P04637); assay: Activation of p53 in human A549 cells assessed as upregulation of TP53INP1 gene expression at 2 uM after 48 hrs by microarray analysis relative to control; assay type: cell-based; summary of the method: as §1
[21] = target: Cellular tumor antigen p53 (Homo sapiens) (UniProt P04637); assay: Activation of p53 in human A549 cells assessed as upregulation of EDA2R gene expression at 2 uM after 48 hrs by microarray analysis relative to control; assay type: cell-based; summary of the method: as §1
A549 [22] = assay: Downregulation of ULBP1 gene expression in human A549 cells at 2 uM after 48 hrs by microarray analysis relative to control; assay type: functional; summary of the method: as §1
A549 [23] = assay: Upregulation of SULF2 gene expression in human A549 cells at 2 uM after 48 hrs by microarray analysis relative to control; assay type: functional; summary of the method: as §1
[24] = target: Cellular tumor antigen p53 (Homo sapiens) (UniProt P04637); assay: Activation of p53 in human A549 cells assessed as upregulation of CYFIP2 gene expression at 2 uM after 48 hrs by microarray analysis relative to control; assay type: cell-based; summary of the method: as §1
[25] = target: Cellular tumor antigen p53 (Homo sapiens) (UniProt P04637); assay: Activation of p53 in human A549 cells assessed as upregulation of BTG2 gene expression at 2 uM after 48 hrs by microarray analysis relative to control; assay type: cell-based; summary of the method: as §1
A549 [26] = assay: Upregulation of MIR3189 gene expression in human A549 cells at 2 uM after 48 hrs by microarray analysis relative to control; assay type: functional; summary of the method: as §1
[27] = target: Cellular tumor antigen p53 (Homo sapiens) (UniProt P04637); assay: Activation of p53 in human A549 cells assessed as downregulation of CARS gene expression at 2 uM after 48 hrs by microarray analysis relative to control; assay type: cell-based; summary of the method: as §1
[28] = target: Cellular tumor antigen p53 (Homo sapiens) (UniProt P04637); assay: Activation of p53 in human A549 cells assessed as upregulation of MDM2 gene expression at 2 uM after 48 hrs by microarray analysis relative to control; assay type: cell-based; summary of the method: as §1
A549 [29] = assay: Downregulation of TAS2R30 gene expression in human A549 cells at 2 uM after 48 hrs by microarray analysis relative to control; assay type: functional; summary of the method: as §1
[30] = target: Cellular tumor antigen p53 (Homo sapiens) (UniProt P04637); assay: Activation of p53 in human A549 cells assessed as downregulation of CHAC1 gene expression at 2 uM after 48 hrs by microarray analysis relative to control; assay type: cell-based; summary of the method: as §1
A549 [31] = assay: Upregulation of CDKN1A gene expression in human A549 cells at 2 uM after 48 hrs by microarray analysis relative to control; assay type: functional; summary of the method: as §1
A549 [32] = assay: Upregulation of ANKRD1 gene expression in human A549 cells at 2 uM after 48 hrs by microarray analysis relative to control; assay type: functional; summary of the method: as §1
A549 [33] = assay: Upregulation of GDF15 gene expression in human A549 cells at 2 uM after 48 hrs by microarray analysis relative to control; assay type: functional; summary of the method: as §1
A549 [34] = assay: Upregulation of POLH gene expression in human A549 cells at 2 uM after 48 hrs by microarray analysis relative to control; assay type: functional; summary of the method: as §1
A549 [35] = assay: Upregulation of MIR3685 gene expression in human A549 cells at 2 uM after 48 hrs by microarray analysis relative to control; assay type: functional; summary of the method: as §1
A549 [36] = assay: Upregulation of SCARNA7 gene expression in human A549 cells at 2 uM after 48 hrs by microarray analysis relative to control; assay type: functional; summary of the method: as §1
[37] = target: Cellular tumor antigen p53 (Homo sapiens) (UniProt P04637); assay: Activation of p53 in human A549 cells assessed as upregulation of SPATA18 gene expression at 2 uM after 48 hrs by microarray analysis relative to control; assay type: cell-based; summary of the method: as §1
A549 [38] = assay: Downregulation of GUSBP3 gene expression in human A549 cells at 2 uM after 48 hrs by microarray analysis relative to control; assay type: functional; summary of the method: as §1
[39] = target: Cellular tumor antigen p53 (Homo sapiens) (UniProt P04637); assay: Activation of p53 in human A549 cells assessed as upregulation of SESN1 gene expression at 2 uM after 48 hrs by microarray analysis relative to control; assay type: cell-based; summary of the method: as §1
[40] = target: T1, Histone acetyltransferase p300; assay: Inhibition of p300 (unknown origin) at 1 to 5 uM sing H3 peptide and acetyl-coA as substrate by fluorometric assay
Summary of the method: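 Fluorometric HAT kit assay with recombinant p300 core domain as enzyme and acetyl-CoA plus H3 histone peptide as substrates. Released CoA-SH reacts with a developer, read at Ex/Em 535/587 nm. Effectors were tested at 1 and 5 μM. HeLa nuclear extract served as positive control, and 0.5% DMSO was set as 100% activity.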

Cellular tumor antigen p53 (Homo sapiens), sequence (P04637 whole entry, looked up): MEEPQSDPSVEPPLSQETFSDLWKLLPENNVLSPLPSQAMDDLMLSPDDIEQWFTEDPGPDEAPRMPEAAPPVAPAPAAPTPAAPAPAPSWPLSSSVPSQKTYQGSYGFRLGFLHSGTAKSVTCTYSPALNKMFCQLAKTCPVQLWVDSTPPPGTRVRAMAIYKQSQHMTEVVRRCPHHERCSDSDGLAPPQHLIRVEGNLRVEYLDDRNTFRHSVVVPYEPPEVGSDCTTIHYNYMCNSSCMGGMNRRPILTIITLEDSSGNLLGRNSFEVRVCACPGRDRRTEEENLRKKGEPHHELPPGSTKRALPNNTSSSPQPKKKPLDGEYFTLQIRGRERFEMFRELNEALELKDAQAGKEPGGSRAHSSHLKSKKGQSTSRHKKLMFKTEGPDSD
T1 sequence (Q09472 whole entry, the tested form may be a part): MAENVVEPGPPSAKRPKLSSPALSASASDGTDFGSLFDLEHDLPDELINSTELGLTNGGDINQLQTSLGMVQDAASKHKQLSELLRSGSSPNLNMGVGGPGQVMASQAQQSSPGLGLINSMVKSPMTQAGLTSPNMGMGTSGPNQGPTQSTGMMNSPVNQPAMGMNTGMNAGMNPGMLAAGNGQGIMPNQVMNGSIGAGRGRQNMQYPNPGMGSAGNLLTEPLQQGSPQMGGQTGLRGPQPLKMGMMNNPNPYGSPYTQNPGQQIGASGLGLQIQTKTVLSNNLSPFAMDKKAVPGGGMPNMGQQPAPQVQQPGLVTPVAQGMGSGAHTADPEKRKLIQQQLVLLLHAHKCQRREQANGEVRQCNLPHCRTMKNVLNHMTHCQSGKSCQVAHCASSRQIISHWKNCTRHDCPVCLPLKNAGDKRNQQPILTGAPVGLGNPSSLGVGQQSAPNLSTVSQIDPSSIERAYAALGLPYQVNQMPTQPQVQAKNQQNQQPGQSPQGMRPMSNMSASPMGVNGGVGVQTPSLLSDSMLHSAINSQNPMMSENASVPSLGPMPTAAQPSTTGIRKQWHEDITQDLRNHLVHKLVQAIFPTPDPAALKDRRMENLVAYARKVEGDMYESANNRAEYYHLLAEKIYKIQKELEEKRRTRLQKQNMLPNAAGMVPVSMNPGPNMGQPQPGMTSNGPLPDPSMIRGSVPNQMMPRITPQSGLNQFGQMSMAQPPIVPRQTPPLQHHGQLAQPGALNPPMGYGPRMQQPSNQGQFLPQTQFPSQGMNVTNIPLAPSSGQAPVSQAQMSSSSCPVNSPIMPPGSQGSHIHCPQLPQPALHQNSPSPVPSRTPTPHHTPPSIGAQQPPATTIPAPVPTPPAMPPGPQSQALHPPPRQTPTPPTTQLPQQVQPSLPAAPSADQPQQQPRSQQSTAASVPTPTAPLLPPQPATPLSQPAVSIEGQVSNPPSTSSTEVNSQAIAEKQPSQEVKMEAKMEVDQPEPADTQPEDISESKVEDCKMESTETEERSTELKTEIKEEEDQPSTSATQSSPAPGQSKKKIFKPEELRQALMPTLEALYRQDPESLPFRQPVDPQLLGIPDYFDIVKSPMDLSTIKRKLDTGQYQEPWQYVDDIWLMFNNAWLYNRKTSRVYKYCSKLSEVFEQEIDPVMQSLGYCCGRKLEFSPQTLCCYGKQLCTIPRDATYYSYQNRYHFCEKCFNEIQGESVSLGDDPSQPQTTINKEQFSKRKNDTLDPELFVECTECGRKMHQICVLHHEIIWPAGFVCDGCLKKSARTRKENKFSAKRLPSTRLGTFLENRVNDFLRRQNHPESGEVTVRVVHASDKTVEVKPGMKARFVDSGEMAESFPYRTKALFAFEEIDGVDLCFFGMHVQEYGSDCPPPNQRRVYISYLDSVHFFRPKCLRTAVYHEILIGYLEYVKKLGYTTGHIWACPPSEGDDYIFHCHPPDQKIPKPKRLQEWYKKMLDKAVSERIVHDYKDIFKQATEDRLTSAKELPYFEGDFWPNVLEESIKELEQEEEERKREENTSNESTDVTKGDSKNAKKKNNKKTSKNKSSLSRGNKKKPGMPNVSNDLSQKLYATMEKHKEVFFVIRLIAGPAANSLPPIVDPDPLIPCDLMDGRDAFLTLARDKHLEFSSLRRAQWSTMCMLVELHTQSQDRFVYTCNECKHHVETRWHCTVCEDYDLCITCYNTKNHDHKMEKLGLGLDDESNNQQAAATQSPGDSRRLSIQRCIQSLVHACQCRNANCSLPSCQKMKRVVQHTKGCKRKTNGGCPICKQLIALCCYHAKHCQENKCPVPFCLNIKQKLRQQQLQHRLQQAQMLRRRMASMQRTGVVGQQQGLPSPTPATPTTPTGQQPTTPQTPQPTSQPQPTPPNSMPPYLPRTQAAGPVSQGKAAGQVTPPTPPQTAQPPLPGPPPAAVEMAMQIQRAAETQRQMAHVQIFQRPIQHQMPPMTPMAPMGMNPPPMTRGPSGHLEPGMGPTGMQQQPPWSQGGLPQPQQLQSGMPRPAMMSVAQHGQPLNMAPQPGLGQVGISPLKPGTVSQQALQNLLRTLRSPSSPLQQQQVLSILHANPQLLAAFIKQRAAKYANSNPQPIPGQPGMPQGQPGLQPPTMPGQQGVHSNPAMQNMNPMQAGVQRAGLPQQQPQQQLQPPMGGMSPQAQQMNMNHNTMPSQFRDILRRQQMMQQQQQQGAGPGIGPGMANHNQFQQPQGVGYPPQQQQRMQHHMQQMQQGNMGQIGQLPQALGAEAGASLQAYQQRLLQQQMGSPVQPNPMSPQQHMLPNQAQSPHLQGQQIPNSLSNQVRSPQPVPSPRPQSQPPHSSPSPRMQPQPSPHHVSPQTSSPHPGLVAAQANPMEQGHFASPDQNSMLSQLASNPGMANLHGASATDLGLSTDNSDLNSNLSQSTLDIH

CC1=NN(c2ccc(C(=O)NCCOCCOCC(=O)NCCC(=O)Nc3cn(C)c(C(=O)Nc4cc(C(=O)Nc5cn(C)c(C(=O)Nc6cn(C)c(C(=O)NCCCC(=O)Nc7cc(C(=O)Nc8cc(C(=O)Nc9cc(C(=O)Nc%10cc(C(=O)NCCCN(C)C)n(C)c%10)n(C)c9)n(C)c8)n(C)c7)n6)n5)n(C)c4)n3)cc2)C(=O)/C1=C/c1ccc(-c2cc(C)c(C)cc2[N+](=O)[O-])o1
Activity (A549 [1]): inactive
Activity [2]: inactive
Activity (A549 [3]): inactive
Activity (A549 [4]): inactive
Activity [5]: inactive
Activity (A549 [6]): inactive
Activity (A549 [7]): inactive
Activity [8]: inactive
ΔTm (dsDNA [9]): 20.9 °C
Activity (A549 [10]): inactive
Activity (A549 [11]): inactive
Activity (A549 [12]): inactive
Activity (A549 [13]): Active
Activity (A549 [14]): inactive
Activity (A549 [15]): inactive
Activity [16]: inactive
ΔTm (dsDNA [17]): 13.6 °C
Activity [18]: inactive
IC50 [19]: 3.9 to 4.2 µM
Activity [20]: inactive
Activity [21]: inactive
Activity (A549 [22]): inactive
Activity (A549 [23]): inactive
Activity [24]: inactive
Activity [25]: inactive
Activity (A549 [26]): inactive
Activity [27]: inactive
Activity [28]: inactive
Activity (A549 [29]): inactive
Activity [30]: inactive
Activity (A549 [31]): inactive
Activity (A549 [32]): inactive
Activity (A549 [33]): inactive
Activity (A549 [34]): inactive
Activity (A549 [35]): inactive
Activity (A549 [36]): inactive
Activity [37]: inactive
Activity (A549 [38]): inactive
Activity [39]: inactive

CC(=O)Nc1cc(C(=O)Nc2cn(C)c(C(=O)Nc3cn(C)c(C(=O)Nc4cc(C(=O)NCCCC(=O)Nc5cc(C(=O)Nc6cc(C(=O)Nc7cc(C(=O)Nc8cc(C(=O)NCCCN(C)C)n(C)c8)n(C)c7)n(C)c6)n(C)c5)n(C)c4)n3)n2)n(C)c1
Activity (A549 [13]): inactive
inhibition [40]: inactive

CC1=NN(c2ccc(C(=O)NCCC(=O)NCCC(=O)Nc3cc(C(=O)Nc4cn(C)c(C(=O)Nc5cn(C)c(C(=O)Nc6cc(C(=O)NCCCC(=O)Nc7cc(C(=O)Nc8cc(C(=O)Nc9cc(C(=O)Nc%10cc(C(=O)NCCCN(C)C)n(C)c%10)n(C)c9)n(C)c8)n(C)c7)n(C)c6)n5)n4)n(C)c3)cc2)C(=O)/C1=C/c1ccc(-c2cc(C)c(C)cc2[N+](=O)[O-])o1
ΔTm (dsDNA [9]): 11 °C
Activity (A549 [13]): Active
ΔTm (dsDNA [17]): 16.9 °C
IC50 [19]: 3.9 to 4.2 µM

CCCCCCCCCCCCCCOc1cc(OCCCCCC(=O)NCCC(=O)Nc2cc(C(=O)Nc3cn(C)c(C(=O)Nc4cn(C)c(C(=O)Nc5cc(C(=O)NCCCC(=O)Nc6cc(C(=O)Nc7cc(C(=O)Nc8cc(C(=O)Nc9cc(C(=O)O)n(C)c9)n(C)c8)n(C)c7)n(C)c6)n(C)c5)n4)n3)n(C)c2)cc(O)c1C(=O)O
inhibition [19]: Dose-dependent effect
